# Measurements published in ChEMBL document CHEMBL2434966, “Novel N-4-piperazinyl-ciprofloxacin-chalcone hybrids: synthesis, physicochemical properties, anticancer and topoisomerase I and II inhibitory activity” (Eur J Med Chem, 2013).
# Experiments:
# SW-620 = assay: Growth inhibition of human SW620 cells assessed as cell growth at 10^-5 M after 48 hrs by sulforhodamine B assay; assay type: functional; conditions: SW-620, 48 h, read-out: Activity
# How it was run: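 NCI primary one-dose screen: single concentration of 10^-5 M added to culture, 48 h incubation, SRB protein-dye endpoint. Percent growth of treated cells measured spectrophotometrically against untreated controls.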
# SK-MEL-5 [1] = assay: Growth inhibition of human SK-MEL-5 cells assessed as cell growth at 10^-5 M after 48 hrs by sulforhodamine B assay; assay type: functional; conditions: SK-MEL-5, 48 h, read-out: Activity
# How it was run: (§1)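 NCI 60-cell-line primary one-dose screen. Cells were exposed to a single 10^-5 M concentration for 48 h. The end point was sulforhodamine B protein staining, read spectrophotometrically. Results are reported as percent growth of treated cells relative to untreated control cells.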
# SK-MEL-5 [2] = assay: Growth inhibition of human SK-MEL-5 cells after 48 hrs by sulforhodamine B assay; assay type: functional; conditions: SK-MEL-5, 48 h; for CC50: read-out: LC50 (the source's name)
# How it was run: (§2)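 NCI five-dose screen on the full 60-cell-line panel. Cells were given 10-fold dilutions from 10^-4 to 10^-8 M with continuous 48 h exposure, and growth was read by SRB staining. Percent growth was taken from time-zero, control and treated absorbances. GI50, TGI and LC50 were then derived, the GI50 being the concentration that gives a 50% lower net protein increase than control.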
# RXF 393 = assay: Growth inhibition of human RXF393 cells after 48 hrs by sulforhodamine B assay; assay type: functional; conditions: RXF 393, 48 h; for CC50: read-out: LC50 (the source's name); how it was run: as §2
# NCI-H460 [3] = assay: Growth inhibition of human NCI-H460 cells assessed as cell growth at 10^-5 M after 48 hrs by sulforhodamine B assay; assay type: functional; conditions: NCI-H460, 48 h, read-out: Activity; how it was run: as §1
# DU-145 = assay: Growth inhibition of human DU145 cells assessed as cell growth at 10^-5 M after 48 hrs by sulforhodamine B assay; assay type: functional; conditions: DU-145, 48 h, read-out: Activity
# How it was run: (§3)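 NCI 60-cell-line primary screen. Single concentration of 10^-5 M, 48 h incubation. End point by sulforhodamine B protein staining read spectrophotometrically. Reported as percent growth of treated cells relative to untreated control cells.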
# UACC-257 = assay: Growth inhibition of human UACC257 cells after 48 hrs by sulforhodamine B assay; assay type: functional; conditions: UACC-257, 48 h; for CC50: read-out: LC50 (the source's name)
# How it was run: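 NCI 60-cell panel, five concentrations (10-fold dilutions, 0.01–100 µM), 48 h continuous exposure; SRB protein stain read spectrophotometrically. Percent growth from time-zero, untreated-control and treated absorbances. GI50 is the concentration giving 50% lower net protein increase than control. Values beyond the tested range are reported as more or less than the highest or lowest concentration.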
# [4] = Aqueous solubility of the compound at pH 6.9 by UV spectroscopic analysis; assay type: physicochemical; conditions: aqueous solution
# How it was run: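 Excess solid (10 mg) shaken in buffer at pH 6.9 or 7.8, 37 °C. The filtrate was diluted into the linear calibration range and dissolved drug measured by UV absorbance at λmax 272 nm. Values are the average of at least three agreeing independent measurements.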
# NCI-H322M = assay: Growth inhibition of human NCI-H322M cells assessed as cell growth at 10^-5 M after 48 hrs by sulforhodamine B assay; assay type: functional; conditions: read-out: Activity; how it was run: as §1
# NCI-H226 = assay: Growth inhibition of human NCI-H226 cells after 48 hrs by sulforhodamine B assay; assay type: functional; conditions: NCI-H226, 48 h; for CC50: read-out: LC50 (the source's name); how it was run: as §2
# NCI-H460 [5] = assay: Growth inhibition of human NCI-H460 cells after 48 hrs by sulforhodamine B assay; assay type: functional; conditions: NCI-H460, 48 h; for CC50: read-out: LC50 (the source's name); how it was run: as §2
# SK-MEL-2 = assay: Growth inhibition of human SK-MEL-2 cells after 48 hrs by sulforhodamine B assay; assay type: functional; conditions: SK-MEL-2, 48 h; for CC50: read-out: LC50 (the source's name); how it was run: as §2
# MCF7 = assay: Growth inhibition of human MCF7 cells after 48 hrs by sulforhodamine B assay; assay type: functional; conditions: MCF7, 48 h
# How it was run: (§4)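 NCI 60-panel five-dose test at 10-fold dilutions, 10^-4 to 10^-8 M, with 48 h continuous exposure and SRB protein read-out. Percent growth derived from time-zero, untreated-control and treated absorbances. GI50 is the concentration where [(Ti-Tz)/(C-Tz)]×100 = 50. TGI is taken at Ti = Tz. LC50 is taken at [(Ti-Tz)/Tz]×100 = -50.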
# SK-OV-3 = assay: Growth inhibition of human SKOV3 cells assessed as cell growth at 10^-5 M after 48 hrs by sulforhodamine B assay; assay type: functional; conditions: SK-OV-3, 48 h, read-out: Activity; how it was run: as §1
# Malme-3M = assay: Growth inhibition of human MALME-3M cells assessed as cell growth at 10^-5 M after 48 hrs by sulforhodamine B assay; assay type: functional; conditions: read-out: Activity; how it was run: as §3
# M14 = assay: Growth inhibition of human M14 cells after 48 hrs by sulforhodamine B assay; assay type: functional; conditions: M14, 48 h; how it was run: as §4
# HOP-92 = assay: Growth inhibition of human HOP92 cells after 48 hrs by sulforhodamine B assay; assay type: functional; conditions: HOP-92, 48 h; how it was run: as §4
Compound,growth at 10 µM (SW-620),growth at 10 µM (SK-MEL-5 [1]),GI50 (SK-MEL-5 [2]),TGI (SK-MEL-5 [2]),CC50 (SK-MEL-5 [2]),GI50 (RXF 393),TGI (RXF 393),CC50 (RXF 393),growth at 10 µM (NCI-H460 [3]),growth at 10 µM (DU-145),GI50 (UACC-257),TGI (UACC-257),CC50 (UACC-257),solubility [4],growth at 10 µM (NCI-H322M),GI50 (NCI-H226),TGI (NCI-H226),CC50 (NCI-H226),GI50 (NCI-H460 [5]),TGI (NCI-H460 [5]),other results
COc1cc(/C=C/C(=O)c2ccc(NC(=O)CN3CCN(c4cc5c(cc4F)c(=O)c(C(=O)O)cn5C4CC4)CC3)cc2)cc(OC)c1OC,6.38%,-42.9%,1.06 µM,4.06 µM,> 100 µM,0.34 µM,1.06 µM,3.47 µM,-20%,2.17%,1.42 µM,65.4 µM,> 100 µM,2.13 µg/mL,-7.05%,0.95 µM,26 µM,> 100 µM,0.37 µM,3.79 µM,CC50 (NCI-H460 [5]): > 100 µM; GI50 (SK-MEL-2): 1.98 µM; TGI (SK-MEL-2): 5.38 µM; CC50 (SK-MEL-2): 43.7 µM; GI50 (MCF7): 0.47 µM; LC50 (50% net cell kill) (MCF7): > 100 µM; TGI (MCF7): > 100 µM; growth at 10 µM (SK-OV-3): 33.3%; growth at 10 µM (Malme-3M): 31.4%; GI50 (M14): 0.77 µM; LC50 (concentration giving 50% net cell kill) (M14): > 100 µM; TGI (M14): 7.16 µM
O=C(CN1CCN(c2cc3c(cc2F)c(=O)c(C(=O)O)cn3C2CC2)CC1)Nc1ccc(C(=O)/C=C/c2ccccc2)cc1,41%,13.6%,2.74 µM,13 µM,> 100 µM,2.5 µM,> 100 µM,> 100 µM,7.12%,43.1%,3.9 µM,90.8 µM,> 100 µM,2.73 µg/mL,73.7%,6.83 µM,> 100 µM,> 100 µM,3.17 µM,> 100 µM,CC50 (NCI-H460 [5]): > 100 µM; GI50 (SK-MEL-2): 2.94 µM; TGI (SK-MEL-2): 11.3 µM; CC50 (SK-MEL-2): > 100 µM; GI50 (HOP-92): 0.43 µM; TGI (HOP-92): 3.82 µM; CC50 (HOP-92; read-out: LC50 (the source's name)): > 100 µM; GI50 (MCF7): 3.52 µM; LC50 (50% net cell kill) (MCF7): > 100 µM; TGI (MCF7): > 100 µM; growth at 10 µM (SK-OV-3): 93.6%; growth at 10 µM (Malme-3M): 51%; GI50 (M14): 5.22 µM; LC50 (concentration giving 50% net cell kill) (M14): > 100 µM; TGI (M14): > 100 µM
